Rev-erbA mod – modulators of Rev-erb alpha DNA binding, primary screen, biochemical, FITC-DNA, fluorescence polarization, uHTS | Rev-erbα–FITC-DNA binding, 90 min | hit rate 0.79% among 370,000 | activity, % at 10 µM | Nuclear receptor subfamily 1 group D member 1 (Homo sapiens), P20393;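 active = activity above about 14%, limit read from the data; passing the limit was not always enough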
NR2E3 ag-1 – inhibitors of NR2E3-RetCOR corepressor binding, primary screen, NR2E3 agonist project, biochemical, TR-FRET, GST-NR2E3, biotin-RetCOR; inhibition of corepressor binding, % at 4.78 µM; Photoreceptor-specific nuclear receptor (Homo sapiens), Q9Y5X4; 1536-well; hit rate 0.12% among 320,000; AID 2300, 2010;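 active = percent inhibition above the cutoff of mean plus 3 SD of all tested compounds, set per screening campaign, cut at about 20% in these data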
Target sequence (Q9Y5X4 whole entry, looked up): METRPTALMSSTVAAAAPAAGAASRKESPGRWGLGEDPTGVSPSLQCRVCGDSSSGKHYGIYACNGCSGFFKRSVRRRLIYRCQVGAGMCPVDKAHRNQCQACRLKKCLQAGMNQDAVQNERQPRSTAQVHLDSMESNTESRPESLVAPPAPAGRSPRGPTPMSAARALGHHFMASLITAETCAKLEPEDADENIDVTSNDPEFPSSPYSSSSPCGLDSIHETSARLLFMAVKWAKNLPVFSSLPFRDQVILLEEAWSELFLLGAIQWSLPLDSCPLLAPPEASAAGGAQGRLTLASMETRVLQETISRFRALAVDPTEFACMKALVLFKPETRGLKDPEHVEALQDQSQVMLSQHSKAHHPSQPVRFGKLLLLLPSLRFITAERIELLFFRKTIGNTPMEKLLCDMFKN
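Material – GST-tagged NR2E3 plus biotinylated RetCOR corepressor · Quantity – NR2E3 fusion 1.35 nM · Times – 5 h incubation at 4 °C · Medium – pH 7.5 Tris-based buffer · Technique – TR-FRET, Eu(K)-anti-GST donor, streptavidin-D2 acceptor, ex 340, em 617/671 nm · Benchmarks – high control biotin, low control 0.6% DMSO · Format – 1536-well plates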
PG9 Ab binder – binders of HIV-1 gp120 antibody PG9, primary screen, biochemical, TR-FRET | TR-FRET gp120-PG9 antibody binding | inhibition, % at 6.7 µM | HIV-1 gp120 / PG9 antibody interaction | hit rate 0.43% among 360,000; in the data active = inhibition above about 8.5%
MC4R ag barr – MC4R agonists recruiting beta-arrestin, primary screen, cell-based, luminescence, agonist arm of biased-ligand search; Melanocortin receptor 4 (Homo sapiens), P32245; U2OS MC4R beta-arrestin complementation; percent of melanotan II response, DMSO zero; activation, % at 8.9 µM; hit rate 0.98% among 360,000; AID 540308, 2011;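 active = activation above a per-plate cutoff, the mean activation of sample wells on that plate plus 3 SD, cut at about 8% in these data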
MC4R antag cAMP – MC4R antagonists of cAMP signaling, primary screen, cell-based, TR-FRET, antagonist arm of biased-ligand search; inhibition, % at 6.5 µM; hit rate 0.48% among 360,000; MC4R-expressing cells, MTII-stimulated cAMP, LANCE TR-FRET;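 active = inhibition above its plate's cutoff, the mean of tested wells on that plate plus 3 SD, cut at about 29% in these data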
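Material: U2OS-MC4R stable cell line | Reagent: Melanotan II challenge after compound preincubation | Doses: One concentration, 6.5 µM nominal | Incubation: 30-min compound preincubation, 1-h Melanotan II challenge, 1-h detection, room temperature | Signal: TR-FRET cAMP assay | Replicates: One well per compound, no replicates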
NR2E3 ag-2 – NR2E3 agonists in two-hybrid cells, primary screen, cell-based, luminescence, CHO-S, Gal4-NCOR/VP16-NR2E3; AID 602229, 2012; inhibition of corepressor binding, % at 3.98 µM; hit rate 0.35% among 360,000; Photoreceptor-specific nuclear receptor (Homo sapiens), Q9Y5X4; luciferase;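 active = inhibition above the mean of all tested compounds plus 3 SD, cut at about 70% in these data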;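 note: higher means lower luciferase signal from less NR2E3 corepressor binding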
NR1D1 mod conf – modulators of Rev-erb alpha DNA binding, confirmation, biochemical, FITC-DNA, fluorescence polarization, single point; 90 min; hit rate 61% among 3,000; shares compounds with Rev-erbA mod; AID 1259319, 2017; activation, % at 25 µM;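 active = activation at or above a set limit, or at least 3 SD above the negative control mean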
RORg DNA counter – modulation of RORgamma DNA binding, dose response, counter-screen for Rev-erb alpha modulator project, biochemical, fluorescence polarization, FITC-DNA. shares compounds with Rev-erbA mod. purified RORgamma protein-FITC-DNA binding. IC50, µM. hit rate 8% among 910. AID 1259320, 2017;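 active = Compounds whose fitted half-maximal concentration for disrupting protein-DNA binding is below 10 micromolar; the record names Rev-erb in its text, so the target is in doubt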
A number is an active result; - = inactive; . = no result shown. This is a sample that favours compounds with a hit; in the whole collection about 2.7% have one here.

SMILES	Rev-erbA mod	NR2E3 ag-1	PG9 Ab binder	MC4R ag barr	MC4R antag cAMP	NR2E3 ag-2	NR1D1 mod conf	others
Cc1c(C(=O)Nc2ccc(Cl)cc2)c2ccccn2c1C(=O)c1ccccc1	43.3	-	-	-	-	-	18.1
O=C(COC(=O)CNC(=O)c1cccc([N+](=O)[O-])c1)Nc1ccccc1OC(F)F	-	-	-	-	-	-	.
CCC(C)NC(=O)Cc1c(OC)ccc2cc(Br)ccc12 (centres undefined)	22.8	-	-	-	-	-	40.3	RORg DNA counter=-
CC(C)OC(=O)CSc1nc2cc3c(cc2cc1C#N)OCO3	49	-	-	-	-	-	-
CC(C)CNC(=O)C1(C)CCCCCN1Cc1ccccc1-c1ccccc1 (centres undefined)	20.4	.	-	-	-	-	-
CCN(CC)c1ccc(N=Nc2ncn[nH]2)cc1	26	-	-	-	-	-	26
CC(C)c1ccc(S(=O)(=O)c2cc3cc(Br)ccc3oc2=O)cc1	19	-	-	-	-	-	-
O=[N+]([O-])c1cccc(-c2nc(-c3cccs3)c(-c3cccs3)[nH]2)c1	28.5	-	-	-	-	-	25.3
COc1ccc(NC(=O)CSc2ccc(-c3sc(C)nc3C)nn2)cc1OC	-	-	-	-	-	-	.
COC(=O)c1sccc1OCc1cccc(OC)c1	-	-	-	-	-	-	.
CN(C)c1ccc(P(=O)(Nc2ccccc2)N2CCOCC2)c(NC(=O)c2cccs2)c1 (centres undefined)	42.3	-	-	-	-	-	19.0
CN1CC(=O)N(CC(=O)N2N=C(c3ccc(Cl)cc3)CC2c2ccco2)C1=O (centres undefined)	-	-	-	-	-	-	.
O=C(COC(=O)c1ncc(Cl)c(Cl)c1Cl)NC(=O)NCc1ccccc1	-	-	-	-	-	-	.
CCCC(=O)N=c1sc2c(OC)ccc(OC)c2n1C	40	-	-	-	-	-	-
COc1ccc(OC)c(NC(=O)c2[nH]c(C)c(C(C)=O)c2C)c1	31.5	-	-	-	-	-	22.0
Cc1c(C(C)(C)C)sc(=NC(=O)c2ccccc2O)n1C	21	-	-	-	-	-	-
O=[N+]([O-])c1ccc(-c2nc(-c3cccs3)c(-c3cccs3)[nH]2)cc1	24.5	-	-	-	-	-	32.8	RORg DNA counter=-
Cc1ccc(Cn2cc(SCC(=O)Nc3nccs3)c3ccccc32)cc1	-	-	-	-	-	-	.
CCC(=O)N1CCC1(C)C(=O)Nc1ccc2c(c1)OCO2 (centres undefined)	-	.	-	-	-	-	.
CCN(CC)CCN(C)C(=O)c1ccc(OC2CCN(C(=O)C3CC3)CC2)cc1	-	-	-	-	-	-	.
COC(=O)[C@@]1(Cc2ccccc2)C=C[C@@H](C)N1C(C)=O	-	-	-	-	-	-	.
Cc1occc1CNc1ncnc2ccc(-c3ccc4c(c3)OCO4)cc12	-	.	.	.	.	.	.
CCOC(=O)CSc1nc2cc(C)ccc2cc1C#N	-	-	-	-	-	-	.
CCCCn1c(SCC(=O)Nc2ccc(NC(C)=O)cc2)nc2ccccc2c1=O	-	-	-	-	-	-	.
CSc1snnc1-c1ccccc1	-	-	-	-	-	-	.
SMILES	Rev-erbA mod	NR2E3 ag-1	PG9 Ab binder	MC4R ag barr	MC4R antag cAMP	NR2E3 ag-2	NR1D1 mod conf	others
COc1ccc(-c2nc(-c3cccs3)c(-c3cccs3)[nH]2)cc1OC	44.1	-	-	-	-	-	64.4	RORg DNA counter=-
CCOC(=O)c1sc(NC(=S)NC(=O)C2CCCC2)cc1C	70	-	-	-	-	-	40	RORg DNA counter=-
CCOC(=O)c1c(NC2=NS(=O)(=O)c3ccccc32)sc2c1CCCCC2	-	-	-	-	-	-	.
CCOC(=O)CSc1nc(N)c(C#N)c(-c2ccc(OCC)cc2)c1C#N	56	-	12	9.4	-	-	29
O=C(N=c1ccn(-c2nc3ccccc3nc2NS(=O)(=O)c2ccccc2)cc1)c1cccs1	174.2	-	-	-	-	-	144.8	RORg DNA counter=-
Cc1ccc(CN2CCC(CNS(=O)(=O)c3ccc(-c4ccc(=O)[nH]n4)s3)CC2)cc1	-	-	-	-	-	-	.
Cc1ccc(C2(C(F)(F)F)NC(=O)N3C(=C2C#N)Nc2ccccc23)cc1 (centres undefined)	33.5	-	-	-	-	-	32.3	RORg DNA counter=-
COC(=O)CC#N	-	-	-	-	-	-	.
Cc1ccc(C(=O)Nc2ccccc2N2CCCCC2)cc1	-	-	-	-	-	-	.
COc1ccc(-c2nnc3ccc(SCC(=O)Nc4nc5ccc(C)cc5s4)nn23)cc1OC	25.1	-	-	-	-	-	25.9
Cc1nn(C)c(C)c1S(=O)(=O)N1CCC(C(=O)NC2CCCc3ccccc32)CC1 (centres undefined)	-	-	-	-	-	-	.
CCn1c(=NC(=O)C2COc3ccccc3O2)sc2c(OC)ccc(OC)c21 (centres undefined)	47	-	-	-	-	-	-
C/C(NC(=O)c1ccccc1)=C1/C(=O)CC2C1C2(C)C (centres undefined)	-	-	-	-	-	-	.
Cc1ccc(O)c(N=Nc2nccs2)c1	20.2	-	-	-	-	-	-
Cn1nc(C(=O)NC2CCCCC2)c2c1-c1ccccc1SC2	-	-	-	-	-	-	.
Cc1cccc2cc(C(c3nnnn3Cc3ccccc3)N3CCN(c4ccccc4)CC3)c(=O)[nH]c12 (centres undefined)	185	-	-	-	-	-	143	RORg DNA counter=-
O=S(=O)(NCCOc1ccccc1F)c1ccc(Cl)cc1F	-	.	-	-	-	-	.
Cc1cc2c(cc(C(=O)O)n2C)s1	-	-	-	-	-	-	.
COc1ccc2c(c1)c(=O)oc1c(C)c(OCC(=O)N3CCc4ccccc4C3)ccc12	20	-	-	-	-	-	-

From PubChem BioAssay
